Experimental data reported in ChEMBL document CHEMBL1150836, “Bioactive constituents of the roots of Cynanchum atratum” (2001).
Values after ≈ are worked out from the molar mass of the structure shown.

Key:
[1] = system: RAW264.7; test: Antiinflammatory activity in LPS-stimulated mouse RAW264.7 cells assessed as inhibition of TNFalpha formation at 30 uM pretreated 1 hr before LPS challenge measured after 24 hrs by enzyme immunoassay; assay type: functional
Summary of the method: (§1)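 RAW 264.7 cells, 2 × 10⁵ per well in DMEM with 5% FCS and penicillin/streptomycin, adhered overnight. Pretreated 1 h at 37 °C with drug (0.5% DMSO vehicle; dexamethasone reference), then LPS (E. coli 0111:B4) 1 μg/mL for 24 h. TNF-α in the collected medium, stored at −70 °C, quantified by EIA kit.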

[2] = system: N9; test: Antiinflammatory activity in LPS/IFN-gamma-stimulated mouse N9 cells assessed as inhibition of TNFalpha formation at 30 uM pretreated 1 hr before LPS/IFNgamma challenge measured after 24 hrs by enzyme immunoassay
[3] = Cytotoxicity against mouse 212 cells after 6 days by MTT assay; assay type: functional; conditions: 144 h, read-out: ED50 (the source's name)
Summary of the method: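 Ha-ras-transformed NIH/3T3 line (212), kept in MEM alpha with 10% calf serum and antibiotics. Assay medium had 10 mM HEPES pH 7.3. (1–3) × 10³ cells seeded, attached 6 h, then exposed to a range of drug concentrations for 6 days at 37 °C. MTT 4 h, DMSO solubilisation, A550.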

[4] = system: RAW264.7; test: Antiinflammatory activity in LPS-stimulated mouse RAW264.7 cells assessed as inhibition of TNFalpha formation at 10 uM pretreated 1 hr before LPS challenge measured after 24 hrs by enzyme immunoassay; assay type: functional; summary of the method: as §1
[5] = system: N9; test: Antiinflammatory activity in LPS/IFN-gamma-stimulated mouse N9 cells assessed as inhibition of TNFalpha formation at 10 uM pretreated 1 hr before LPS/IFNgamma challenge measured after 24 hrs by enzyme immunoassay
[6] = system: T-24; test: Cytotoxicity against human T24 cells after 6 days by MTT assay; assay type: functional; conditions: T-24, 144 h, read-out: ED50 (the source's name)
Summary of the method: (§2)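 Cells grown in DMEM with 10% FBS, 2 mM glutamine and penicillin/streptomycin. (1–3) × 10³ cells seeded per well, attached 6 h, then given fresh medium with 10 mM HEPES pH 7.3 and a range of drug concentrations at 37 °C, CO₂, for 6 days. MTT (1 mg/mL in PBS) added for 4 h, formazan dissolved in DMSO, absorbance read at 550 nm.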

[7] = system: Ca-Ski; test: Cytotoxicity against human CaSki cells after 6 days by MTT assay; assay type: functional; conditions: 144 h, read-out: ED50 (the source's name); summary of the method: as §2
[8] = system: SiHa; test: Cytotoxicity against human SiHa cells after 6 days by MTT assay; assay type: functional; conditions: 144 h, read-out: ED50 (the source's name); summary of the method: as §2
[9] = system: HT-3; test: Cytotoxicity against human HT3 cells after 6 days by MTT assay; assay type: functional; conditions: HT-3, 144 h, read-out: ED50 (the source's name); summary of the method: as §2
[10] = Cytotoxicity against human PLC/PRF/5 cells after 6 days by MTT assay; assay type: functional; conditions: PLC-PRF-5, 144 h, read-out: ED50 (the source's name); summary of the method: as §2

| SMILES | inhibition at 30 µM [1] | inhibition at 30 µM [2] | EC50 [3] | inhibition at 10 µM [4] | inhibition at 10 µM [5] | further results |
| --- | --- | --- | --- | --- | --- | --- |
| CC(=O)c1ccc(O)c(O)c1 | -29.2% | -21.5% | – | – | – | – |
| CO[C@@H]1[C@@H](O)[C@H](O[C@H]2CC[C@@]3(C)C(=CC[C@@H]4C(=O)O[C@@H]5CO[C@]6(C)OC=C(CC[C@@H]43)[C@H]56)C2)O[C@H](C)[C@H]1O[C@H]1C[C@H](OC)[C@@H](O[C@H]2C[C@H](OC)[C@H](O)[C@@H](C)O2)[C@H](C)O1 | 33.7% | 30.9% | 0.96 µg/mL (≈ 1.19 µM) | – | – | – |
| CO[C@@H]1[C@@H](O)[C@H](O[C@H]2CC[C@@]3(C)C(=CC[C@@H]4C(=O)O[C@@H]5CO[C@]6(C)OC=C(CC[C@@H]43)[C@H]56)C2)O[C@H](C)[C@H]1O | – | – | – | 29.5% | 3.2% | – |
| COc1cc(C(C)=O)ccc1O [APOCYNIN] | -19.8% | -22.6% | – | – | – | – |
| CO[C@@H]1[C@@H](O)[C@H](O[C@H]2CC[C@@]3(C)C(=CC[C@@H]4C(=O)O[C@@H]5CO[C@]6(C)OC(=O)/C(=C/C[C@@H]43)[C@H]56)C2)O[C@H](C)[C@H]1O[C@H]1C[C@H](OC)[C@@H](O[C@H]2C[C@H](OC)[C@H](O)[C@@H](C)O2)[C@H](C)O1 [ATRATOGLAUCOSIDE B] | – | – | > 4 µg/mL | – | – | EC50 [6]: > 4 µg/mL; EC50 [7]: > 4 µg/mL; EC50 [8]: > 4 µg/mL; EC50 [9]: > 4 µg/mL; EC50 [10]: > 4 µg/mL |
| C[C@@H]1C[C@H]2[C@@H]3CCC4=CC(=O)C=C[C@]4(C)[C@@]3(F)[C@@H](O)C[C@]2(C)[C@@]1(O)C(=O)CO [DEXAMETHASONE] | – | – | – | 49.9% | 82% | – |
